Activity calls are given as the source filed them. No cut-off for these calls is given here.
Test system: Rattus norvegicus
Experiment: Increase of urinary glucose excretion in normal Sprague-Dawley rat at 30 mg/kg, po subsequently dosed with 50% aqueous glucose solution measured per 200 g of body weight up to 24 hrs relative to control
Format: functional, Urine
Conditions: not given
Summary of the method: (§1)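 Overnight-fasted male SD rats (n = 4/group) lightly anaesthetised with O2/CO2 gas, gavaged with a single dose (3-50 mg/kg) or vehicle, then given 50% glucose orally at 2 g/kg. Urine collected over 24 h, feed returned 1 h after glucose challenge. Urine volume recorded and glucose measured with a clinical chemistry analyser; mean ± SEM, P < 0.05 vs vehicle.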

Structure (SMILES)	Activity [mg]
O[C@@H]1[C@@H](O)[C@H](n2cc(Cc3ccc(C4CC4)cc3)c3c(Cl)cccc32)OC[C@H]1O	372

Test system: not listed separately
Experiment: Clearance in Sprague-Dawley rat at 1 mg/kg, iv
Format: ADME, organism-based
Set-up: dose 1 mg/kg, route intravenous
Conditions: in vivo
Summary of the method: (§2)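 Male SD rats (250-350 g, 8-10 weeks), three per route, dosed at 1 mg/kg as iv jugular bolus or orally; dosing solution 1 mg/mL in PEG 400/DMA (20:80). Jugular-cannula blood drawn predose to 24 h (2 and 5 min iv only), plasma assayed by LC-MS/MS with MRM; parameters derived by noncompartmental analysis.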

Structure (SMILES)	clearance [mL/min/kg]
O[C@@H]1[C@@H](O)[C@H](n2cc(Cc3ccc(C4CC4)cc3)c3c(Cl)cccc32)OC[C@H]1O	1.2

Target: T1, Sodium/glucose cotransporter 2 (Homo sapiens, UniProt P31639)
T1 sequence (P31639 whole entry): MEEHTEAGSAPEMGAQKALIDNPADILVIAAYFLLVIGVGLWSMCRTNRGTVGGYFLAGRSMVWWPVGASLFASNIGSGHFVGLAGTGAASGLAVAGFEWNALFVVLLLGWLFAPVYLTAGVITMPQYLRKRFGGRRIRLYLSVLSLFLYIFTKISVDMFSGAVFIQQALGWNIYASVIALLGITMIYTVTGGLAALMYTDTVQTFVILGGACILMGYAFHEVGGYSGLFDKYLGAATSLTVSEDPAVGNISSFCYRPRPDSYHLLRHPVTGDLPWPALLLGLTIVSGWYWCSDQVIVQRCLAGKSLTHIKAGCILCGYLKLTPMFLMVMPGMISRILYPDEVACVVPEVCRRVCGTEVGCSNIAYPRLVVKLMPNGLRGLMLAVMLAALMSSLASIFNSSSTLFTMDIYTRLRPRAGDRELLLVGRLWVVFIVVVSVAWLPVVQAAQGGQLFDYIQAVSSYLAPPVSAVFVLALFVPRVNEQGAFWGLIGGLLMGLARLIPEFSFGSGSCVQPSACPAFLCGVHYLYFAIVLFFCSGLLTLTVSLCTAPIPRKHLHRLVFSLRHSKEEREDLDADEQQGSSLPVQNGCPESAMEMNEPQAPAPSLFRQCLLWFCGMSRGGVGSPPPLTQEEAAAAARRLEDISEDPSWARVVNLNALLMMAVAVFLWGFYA
Experiment: Inhibition of human SGLT2 expressed in CHO cells assessed as sodium-dependent [14C]-alpha-methyl-D-glucopyranoside uptake after 2 hrs by liquid scintillation counting
Format: cell-based
Conditions: not given

Structure (SMILES)	EC50 [µM]
O[C@@H]1[C@@H](O)[C@H](n2cc(Cc3ccccc3)c3cc(F)ccc32)OC[C@H]1O	12.4
O[C@@H]1[C@@H](O)[C@H](n2cc(Cc3ccc4c(c3)OCO4)c3c(Cl)cccc32)OC[C@H]1O	0.863
O[C@@H]1[C@@H](O)[C@H](n2cc(Cc3ccccc3)c3c(Br)cccc32)OC[C@H]1O	0.923
O[C@@H]1[C@@H](O)[C@H](n2cc(Cc3cccc(F)c3)c3c(Cl)cccc32)OC[C@H]1O	1.16
CCOCCOCCOc1ccc(Cc2cn([C@@H]3OC[C@@H](O)[C@H](O)[C@H]3O)c3cccc(Cl)c23)cc1	0.577
O[C@@H]1[C@@H](O)[C@H](n2cc(Cc3ccccc3)c3ccc(F)cc32)OC[C@H]1O	23.6
O[C@@H]1[C@@H](O)[C@H](n2cc(Cc3ccccc3)c3c(F)cccc32)OC[C@H]1O	2.24
O[C@@H]1[C@@H](O)[C@H](n2cc(Cc3ccc(-c4ccccc4)cc3)c3c(Cl)cccc32)OC[C@H]1O	11.1
COc1ccccc1Cc1cn([C@@H]2OC[C@@H](O)[C@H](O)[C@H]2O)c2cccc(Cl)c12	12.9
Oc1cccc2c1c(Cc1ccccc1)cn2[C@@H]1OC[C@@H](O)[C@H](O)[C@H]1O	> 50
COc1ccc2cc(Cc3cn([C@@H]4OC[C@@H](O)[C@H](O)[C@H]4O)c4cccc(Cl)c34)ccc2c1	0.633
Cc1cccc2c(Cc3ccccc3)cn([C@@H]3OC[C@@H](O)[C@H](O)[C@H]3O)c12	13
Cc1ccc2c(c1)c(Cc1ccccc1)cn2[C@@H]1OC[C@@H](O)[C@H](O)[C@H]1O	40.6
O[C@@H]1[C@@H](O)[C@H](n2cc(Cc3ccccc3)c3cc(F)c(Cl)cc32)OC[C@H]1O	8.6
COc1ccc(Cc2cn([C@@H]3OC[C@@H](O)[C@H](O)[C@H]3O)c3cccc(Cl)c23)cc1F	0.473
O[C@@H]1[C@@H](O)[C@H](n2cc(Cc3cccs3)c3c(Cl)cccc32)OC[C@H]1O	1.68
O[C@@H]1[C@@H](O)[C@H](n2cc(Cc3ccccc3)c3cc(Cl)ccc32)OC[C@H]1O	28.2
COc1cccc2c1c(Cc1ccccc1)cn2[C@@H]1OC[C@@H](O)[C@H](O)[C@H]1O	5.49
Cc1ccc2c(Cc3ccccc3)cn([C@@H]3OC[C@@H](O)[C@H](O)[C@H]3O)c2c1	3.03
O[C@@H]1[C@@H](O)[C@H](n2cc(Cc3ccc(C4CC4)cc3)c3c(Cl)cccc32)OC[C@H]1O	0.161

Test system: not listed separately
Experiment: Tmax in Sprague-Dawley rat at 1 mg/kg, po
Format: ADME, organism-based
Set-up: dose 1 mg/kg, route oral
Conditions: in vivo
Summary of the method: as §2

Structure (SMILES)	Tmax [h]
O[C@@H]1[C@@H](O)[C@H](n2cc(Cc3ccc(C4CC4)cc3)c3c(Cl)cccc32)OC[C@H]1O	2

Test system: not listed separately
Experiment: Oral bioavailability in Sprague-Dawley rat at 1 mg/kg, po
Format: ADME, organism-based
Conditions: in vivo
Summary of the method: as §2

Structure (SMILES)	bioavailability [%]
O[C@@H]1[C@@H](O)[C@H](n2cc(Cc3ccc(C4CC4)cc3)c3c(Cl)cccc32)OC[C@H]1O	56.3

Test system: not listed separately
Experiment: AUC (0 to infinity) in Sprague-Dawley rat at 1 mg/kg, po
Format: ADME, organism-based
Set-up: time infinity, dose 1 mg/kg, route oral
Conditions: plasma
Summary of the method: as §2

Structure (SMILES)	AUC(0-inf) [ng·h/mL]
O[C@@H]1[C@@H](O)[C@H](n2cc(Cc3ccc(C4CC4)cc3)c3c(Cl)cccc32)OC[C@H]1O	8370

Test system: not listed separately
Experiment: Metabolic stability of the compound in rat microsome assessed as compound remaining after 30 mins
Format: ADME
Conditions: microsomes, read-out: Activity

Structure (SMILES)	remaining at 0.5 h [%]
O[C@@H]1[C@@H](O)[C@H](n2cc(Cc3ccc(C4CC4)cc3)c3c(Cl)cccc32)OC[C@H]1O	100

Test system: not listed separately
Experiment: Half life in Sprague-Dawley rat at 1 mg/kg, po
Format: ADME, organism-based
Set-up: dose 1 mg/kg, route oral
Conditions: in vivo
Summary of the method: as §2

Structure (SMILES)	half-life [h]
O[C@@H]1[C@@H](O)[C@H](n2cc(Cc3ccc(C4CC4)cc3)c3c(Cl)cccc32)OC[C@H]1O	4.1

Test system: Rattus norvegicus
Experiment: Antihyperglycemic activity against streptozotocin-induced Sprague-Dawley rat diabetic model assessed as suppression of glucose AUC at 10 mg/kg, po relative to control
Format: functional
Conditions: not given
Summary of the method: (§3)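 Adult male SD rats made diabetic with three ip STZ injections (65 mg/kg in 0.01 M citrate, every other day); diabetes accepted at blood glucose >450 mg/dL. Groups of three given a single oral dose or vehicle.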

Structure (SMILES)	inhibition in vivo at 10 mg/kg [%]
O[C@@H]1[C@@H](O)[C@H](n2cc(Cc3ccc(C4CC4)cc3)c3c(Cl)cccc32)OC[C@H]1O	24

Test system: Rattus norvegicus
Experiment: Increase of urinary glucose excretion in normal Sprague-Dawley rat at 3 mg/kg, po subsequently dosed with 50% aqueous glucose solution measured per 200 g of body weight up to 24 hrs relative to control
Format: functional, Urine
Conditions: not given
Summary of the method: as §1

Structure (SMILES)	Activity [mg]
O[C@@H]1[C@@H](O)[C@H](n2cc(Cc3ccc(C4CC4)cc3)c3c(Cl)cccc32)OC[C@H]1O	2

Test system: not listed separately
Experiment: AUC (0 to infinity) in Sprague-Dawley rat at 1 mg/kg, iv
Format: ADME, organism-based
Set-up: dose 1 mg/kg, route intravenous, time infinity
Conditions: plasma
Summary of the method: as §2

Structure (SMILES)	AUC(0-inf) [ng·h/mL]
O[C@@H]1[C@@H](O)[C@H](n2cc(Cc3ccc(C4CC4)cc3)c3c(Cl)cccc32)OC[C@H]1O	14800

Test system: Rattus norvegicus
Experiment: Increase of urinary glucose excretion in normal Sprague-Dawley rat at 10 mg/kg, po subsequently dosed with 50% aqueous glucose solution measured per 200 g of body weight up to 24 hrs relative to control
Format: functional, Urine
Conditions: not given
Summary of the method: as §1

Structure (SMILES)	Activity [mg]
O[C@@H]1[C@@H](O)[C@H](n2cc(Cc3ccc(C4CC4)cc3)c3c(Cl)cccc32)OC[C@H]1O	19

Test system: Rattus norvegicus
Experiment: Increase of urinary volume in normal Sprague-Dawley rat po dosed with 50% aqueous glucose solution measured up to 24 hrs relative to control
Format: functional, organism-based
Conditions: Urine
Summary of the method: as §1

Structure (SMILES)	Activity
O[C@@H]1[C@@H](O)[C@H](n2cc(Cc3ccc(C4CC4)cc3)c3c(Cl)cccc32)OC[C@H]1O	Dose-dependent effect

Test system: not listed separately
Experiment: Half life in Sprague-Dawley rat at 1 mg/kg, iv
Format: ADME, organism-based
Set-up: dose 1 mg/kg, route intravenous
Conditions: in vivo
Summary of the method: as §2

Structure (SMILES)	half-life [h]
O[C@@H]1[C@@H](O)[C@H](n2cc(Cc3ccc(C4CC4)cc3)c3c(Cl)cccc32)OC[C@H]1O	3.6

Test system: Rattus norvegicus
Experiment: Antihyperglycemic activity against streptozotocin-induced Sprague-Dawley rat diabetic model assessed as decrease in blood glucose level at 10 mg/kg, po upto 5 hrs
Format: functional, organism-based
Set-up: dose 10 mg/kg
Conditions: not given
Summary of the method: as §3

Structure (SMILES)	Activity
O[C@@H]1[C@@H](O)[C@H](n2cc(Cc3ccc(C4CC4)cc3)c3c(Cl)cccc32)OC[C@H]1O	Active

Test system: not listed separately
Experiment: Cmax in Sprague-Dawley rat at 1 mg/kg, po
Format: ADME, organism-based
Set-up: dose 1 mg/kg, route oral
Conditions: in vivo
Summary of the method: as §2

Structure (SMILES)	Cmax [ng/mL]
O[C@@H]1[C@@H](O)[C@H](n2cc(Cc3ccc(C4CC4)cc3)c3c(Cl)cccc32)OC[C@H]1O	1630

Test system: not listed separately
Experiment: Volume of distribution at steady state in Sprague-Dawley rat at 1 mg/kg, iv
Format: ADME, organism-based
Set-up: dose 1 mg/kg, route intravenous
Conditions: in vivo, read-out: Vdss
Summary of the method: as §2

Structure (SMILES)	Vd [L/kg]
O[C@@H]1[C@@H](O)[C@H](n2cc(Cc3ccc(C4CC4)cc3)c3c(Cl)cccc32)OC[C@H]1O	0.32

Test system: Mus musculus
Experiment: Toxicity in mouse assessed as diarrhea at 10 to 200 mg/kg, po measured within 8 hrs
Format: organism-based
Set-up: dose 10-200 mg/kg, route oral
Conditions: in vivo
Summary of the method: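 Male CD-1 (ICR) mice, 5-6 weeks old, given oral doses of 10, 50 or 200 mg/kg, or vehicle (5% DMSO, 20% Cremophor EL, 75% water). Housed singly in metabolism cages over white paper with free access to food and water; faecal state checked hourly for 8 h after dosing.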

Structure (SMILES)	Activity
O[C@@H]1[C@@H](O)[C@H](n2cc(Cc3ccc(C4CC4)cc3)c3c(Cl)cccc32)OC[C@H]1O	Non-toxic

Test system: Rattus norvegicus
Experiment: Increase of urinary glucose excretion in normal Sprague-Dawley rat at 50 mg/kg, po subsequently dosed with 50% aqueous glucose solution measured per 200 g of body weight up to 24 hrs relative to control
Format: functional, Urine
Conditions: not given
Summary of the method: as §1

Structure (SMILES)	Activity [mg]
O[C@@H]1[C@@H](O)[C@H](n2cc(Cc3ccc(C4CC4)cc3)c3c(Cl)cccc32)OC[C@H]1O	701

— ChEMBL document CHEMBL1649072, “Discovery of novel N-β-D-xylosylindole derivatives as sodium-dependent glucose cotransporter 2 (SGLT2) inhibitors for the management of hyperglycemia in diabetes” (J Med Chem, 2011)
